PAFAH1B3 FP inh: PAFAH1B3 enzyme inhibitors, primary screen, biochemical, fluorescence polarization, human. inhibition, % at 3.39 µM. 0.28% of 340,000 active. recombinant PAFAH1B3, FP-rhodamine probe. Platelet-activating factor acetylhydrolase IB subunit alpha1 (Homo sapiens), Q15102;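 active means inhibition above the screen-wide average of all tested compounds plus 3 SD, cut at about 25% in these data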;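 further: 0% = enzyme with DMSO only and 100% = wells lacking PAFAH1B3 protein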
Target sequence (Q15102 whole entry, looked up): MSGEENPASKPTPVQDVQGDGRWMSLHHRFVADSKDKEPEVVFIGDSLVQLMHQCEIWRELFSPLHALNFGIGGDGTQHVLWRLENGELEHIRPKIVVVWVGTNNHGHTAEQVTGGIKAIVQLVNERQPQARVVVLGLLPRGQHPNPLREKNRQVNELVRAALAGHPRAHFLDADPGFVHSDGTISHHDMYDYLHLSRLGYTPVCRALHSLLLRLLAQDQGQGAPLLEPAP
PAFAH1B2 FP inh: PAFAH1B2 enzyme inhibitors, primary screen, biochemical, fluorescence polarization, human; Platelet-activating factor acetylhydrolase IB subunit alpha2 (Homo sapiens), P68402; recombinant PAFAH1B2, FP-rhodamine activity probe; AID 492953, 2010; inhibition, % at 3.39 µM; 1.2% of 340,000 active;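 active means inhibition above the mean of all tested compounds plus 3 SD, cut at about 24% in these data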;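 further: 0% = enzyme with DMSO and 100% = wells lacking PAFAH1B2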
Target sequence (P68402 whole entry, looked up): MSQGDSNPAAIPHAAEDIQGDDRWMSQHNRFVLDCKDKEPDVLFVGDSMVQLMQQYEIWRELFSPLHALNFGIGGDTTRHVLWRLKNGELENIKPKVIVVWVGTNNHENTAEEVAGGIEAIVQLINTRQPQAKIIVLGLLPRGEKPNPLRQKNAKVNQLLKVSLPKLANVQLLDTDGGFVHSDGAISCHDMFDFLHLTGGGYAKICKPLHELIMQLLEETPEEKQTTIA
pPAFAH FP inh: pPAFAH enzyme inhibitors, primary screen, biochemical, fluorescence polarization, human; recombinant pPAFAH, FP-rhodamine probe fluorescence polarization; 1.5% of 330,000 active; inhibition, % at 3.39 µM; Platelet-activating factor acetylhydrolase (Homo sapiens), Q13093; AID 463082, 2010;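 active means inhibition above the mean inhibition across the screen plus 3 SD, cut at about 25% in these data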;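 further: inhibitors block binding of the rhodamine activity-based probe so polarization drops; 0% = enzyme with DMSO and 100% = wells lacking pPAFAH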
PAFAH2 FP inh: PAFAH2 enzyme inhibitors, primary screen, biochemical, fluorescence polarization, human. Platelet-activating factor acetylhydrolase 2, cytoplasmic (Homo sapiens), Q99487. recombinant PAFAH2, FP-rhodamine activity probe. inhibition, % at 3.39 µM. 0.99% of 340,000 active;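 active means inhibition above the mean over all tested compounds plus 3 SD, cut at about 30% in these data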;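 further: inhibitors block probe labeling of enzyme so polarization drops; 0% = enzyme with DMSO and 100% = wells lacking PAFAH2 protein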
IMP-1 inh: IMP-1 metallo-beta-lactamase inhibitors, primary screen, biochemical, epi-absorbance readout, Pseudomonas aeruginosa enzyme. inhibition, % at 5.6 µM. metallo-beta-lactamase IMP-1 (Pseudomonas aeruginosa). 0.45% of 290,000 active. purified IMP-1, nitrocefin hydrolysis, epi-absorbance fluorescence;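 active means inhibition above the mean plus 3 SD of all compounds in the same screening run, cut at about 4.5% in these data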;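 further: 0% = IMP-1 with DMSO and 100% = DMSO wells lacking enzyme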
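system = purified recombinant IMP-1 beta-lactamase | amount = 0.2 nM IMP-1, as dispensed | medium = HEPES buffer pH 7.1 with ZnSO4 and Brij 35 | times = 25 °C, 15 min preincubation, 25 min reaction | detection = plate fluorescence quenching by hydrolysis product, ex 480/em 530 nm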
VIM-2 inh: VIM-2 metallo-beta-lactamase inhibitors, primary screen, biochemical, epi-absorbance readout, Pseudomonas aeruginosa enzyme. purified VIM-2, nitrocefin hydrolysis, epi-absorbance fluorescence. 0.89% of 290,000 active. AID 1527, 2009. inhibition, % at 5.6 µM;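 active means inhibition above the mean of all tested compounds plus 3 SD, cutoff set per screening run, cut at about 7.5% in these data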;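 further: red hydrolysis product quenches plate fluorescence so inhibitors raise well fluorescence; 0% = enzyme with DMSO and 100% = DMSO without enzyme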
Numbers without * were called inactive; . = no result shown. Only some compounds are listed: those with a hit (about 3.6% of all), similar ones and a draw of the others.

SMILES	PAFAH1B3 FP inh	PAFAH1B2 FP inh	pPAFAH FP inh	PAFAH2 FP inh	IMP-1 inh	VIM-2 inh
O=C(O)C(Cc1ccccc1-c1ccccc1)C(=O)O	-3.9	27.1*	7.3	-3.9	-2.1	7.7
O=C1c2ccccc2C(=O)c2c([N+](=O)[O-])ccc(O)c21	63.5*	43.3*	26.9*	39.9*	-2.9	0.4
Cc1ccc(S(=O)(=O)Nc2ccccc2F)cc1C(=O)N1CCCC1	7.2	2.1	5.8	0.8	.	.
O=C(CCN1C(=O)NC2(CCCC2)C1=O)Nc1ccc(-c2nc3ccccc3s2)cc1	-2.1	3.2	8.3	7.3	.	.
C[C@H]1CN([C@@H](C)CO)C(=O)c2cccc(NC(=O)Nc3ccc(C(F)(F)F)cc3)c2O[C@@H]1CN(C)C(=O)Nc1ccc(F)cc1	-13.3	52.2*	3.2	-24.3	.	.
COc1ccc(Cl)cc1NC(=O)CN(C)C(=O)CCSc1ccc(C)cc1	6.3	26.4*	-1.8	6.7	.	.
CN(CCC#N)c1ccc(/C=C(\C#N)c2ccccn2)cc1	3.7	2.9	9.4	-1.6	25.1*	3.5
O=C(O)c1cccc(NC(=O)c2ccccc2NC(=O)c2cccc([N+](=O)[O-])c2)c1	4.9	-0.9	-3.4	2.7	0.8	1.2
COc1ccc(N=C2CCS(=O)(=O)c3sccc32)cc1	14.3	-0.8	2.8	5.6	-4.8	-8.0
OCCNCc1cccc(-c2ccccc2)c1O	6.4	-1.5	.	-5.9	.	.
CCCC(C)C(=O)Nc1nc(C)c(-c2csc(Nc3cc(Cl)ccc3C)n2)s1 (configuration not stated)	2.1	4.0	9.9	-10.2	9.9*	-2.4
O=C(NCCCN1CCCC1=O)c1cc2nc(-c3ccco3)cc(C(F)(F)F)n2n1	11.3	1.1	9.2	0.1	1.1	4.3
O=C(c1nnc(Cc2ccc(Cl)cc2)o1)N1CCc2ccccc2C1	-1.6	2.5	29.8*	3.9	-1.0	-1.3
Cc1nc(NCCc2ccc(Cl)cc2)c2nnn(Cc3ccccc3)c2n1	-2.8	2.5	2.9	3.7	-4.5	-1.2
N#CC1=C(N)SC(N)=C(C#N)C1c1ccoc1	.	.	68.4*	.	-2.5	0.0
CC(=O)C1=C(C)NC(SCC(=O)c2ccc(F)cc2)=C(C#N)C1c1ccco1 (configuration not stated)	8.3	5.5	13.7	13.0	-2.6	-1.9
Cc1noc(C)c1CSCC(=O)Nc1nc(-c2ccc(F)c(F)c2)cs1	-3.2	-3.5	5.2	-5.3	.	.
CCC(C)c1ccccc1N1CC(C(=O)NCCc2ccc(OC)c(OC)c2)CC1=O (configuration not stated)	1.0	6.8	10.1	0.6	.	.
CN(C)S(=O)(=O)c1cccc(NC(=O)c2cccc(S(=O)(=O)N3CCc4ccccc43)c2)c1	-25.1	-21.0	-23.1	-44.3	.	.
Cc1[nH]n(C(N)=S)c(=O)c1N=Nc1ccccc1C(F)(F)F	5.0	4.0	13.2	13.6	-3.3	-3.2
CCN(CC)C(=O)c1ccc(/C=C/c2c[nH]c3ccccc23)[n+](C)c1	-4.1	-5.2	-1.3	-5.2	4.8*	5.7
CC(C)n1nccc1NS(=O)(=O)c1ccccc1	-2.7	4.1	-0.8	2.4	.	.
COc1ccc(S(=O)(=O)Nc2cccnc2)c(C)c1C	6.9	-4.6	-2.0	-3.1	4.6*	-1.1
O=C(c1cc2c(F)cccc2s1)N1CCCC1	5.4	-0.4	7.1	14.2	-2.2	-2.1
NS(=O)(=O)c1ccc(-c2ccc(/C=C3\SC(=S)N(C4CCS(=O)(=O)C4)C3=O)o2)cc1 (configuration not stated)	4.6	4.8	24.8*	5.0	1.2	1.2
SMILES	PAFAH1B3 FP inh	PAFAH1B2 FP inh	pPAFAH FP inh	PAFAH2 FP inh	IMP-1 inh	VIM-2 inh
COc1cc2c(cc1/C=C/C(=O)O)OC(C)C2 (configuration not stated)	9.2	9.6	1.2	1.4	9.2*	3.7
CN(C)C(=O)c1cn(N(C)c2ncc(C(F)(F)F)cc2Cl)c(=O)c2ccccc12	5.8	-2.8	4.2	-8.8	-2.9	-6.6
Cc1ccc(C)c(NS(=O)(=O)c2ccc(-c3cnc(C4CC4)o3)cc2)c1	9.1	1.5	33.0*	8.6	-2.9	-4.5
CC(C)Oc1ccc(C(=O)Nc2cc(S(=O)(=O)N3CCOCC3)ccc2N2CCOCC2)cc1	-0.9	0.0	.	-1.1	.	.
Cc1nn(CC(=O)N2CCN(c3ccccn3)CC2)c(=O)c2cc3sccc3n12	2.7	-1.0	5.7	-2.8	-1.0	1.9
O=C1NC(=Nc2ccccc2Cl)S/C1=C\c1cccc([N+](=O)[O-])c1O	21.7	14.0	33.8*	49.8*	-7.7	-3.1
CCCC[C@@H]1C=C(C(=O)O)[C@H](c2ccc(Cl)c(Cl)c2)N1S(=O)(=O)c1ccc(C)cc1	8.9	25.9*	-1.4	2.2	.	.
Cc1ccc(O)c(Nc2c3ccccc3nc3ccccc23)c1	3.9	0.3	12.5	-2.0	-2.5	9.2*
Cc1cc(C)c(OCCCCCn2ccnc2)c(C)c1	3.1	4.7	.	-6.5	-4.8	-2.8
COc1ccc(-c2csc(N)n2)cc1	8.5	10.8	0.2	5.4	-1.0	-1.8
[O-]/C(=C(\C(=S)NCc1ccco1)[n+]1ccccc1)c1ccccc1Br	8.3	0.6	21.0	-3.4	4.8*	-0.2
O=S(=O)(c1ccc(Cl)cc1)N1CCN2CCCC2C1 (configuration not stated)	5.5	27.3*	0.0	12.4	-2.4	-1.8
CCOC(=O)C1CCN(C2=NC(=O)/C(=C/c3ccc(Cl)cc3)S2)CC1	-2.4	4.2	4.6	2.2	4.9*	1.1
COC(C/C=C/C(=O)COCc1ccccc1)OC	-0.9	6.4	.	-4.5	.	.
COC(=O)c1cccc(Nc2c3c(nc4ccccc24)CCC3)c1	-1.4	5.2	.	4.1	-3.1	8.1*
CCOc1ccc(NS(=O)(=O)c2ccc(C(=O)N3CC(C)OC(C)C3)cc2)cc1 (configuration not stated)	6.2	-3.4	29.3*	-3.2	.	.
CCN(CC)c1ccc(/C=C(\C#N)c2ccccn2)cc1	7.1	4.0	16.4	-7.2	-2.8	-2.2
COc1cccc2sc3cc(NCc4ccc(C)o4)ccc3c(=O)c12	0.5	3.1	3.1	-4.3	.	.
COc1cc(-c2cc(-c3ccc(O)cc3)nc(N)c2C#N)ccc1O	-0.6	3.7	16.2	-3.2	-2.2	4.8
CCCc1ccc(Oc2cc(NN3CCCCC3)c([N+](=O)[O-])cc2[N+](=O)[O-])cc1	4.8	-2.4	0.7	-3.6	-6.6	-1.2
Cc1ccc(S(=O)(=O)N2[C@@H](c3ccc(C#N)cc3)C(C(=O)O)=C[C@H]2C(C)(C)C)cc1	10.8	19.6	-5.8	3.2	.	.

High-throughput results as filed in PubChem BioAssay.
